# Most compounds without a hit are left out; they make up all but 2.5% or so of the library.
# ABHD5-PLIN5 inh = ABHD5-PLIN5 protein interaction inhibition. Split G. princeps luciferase complementation, luminescence, 4 h. inhibition, % at 4 µM. 360,000 tested, 0.78% active. AID 602281;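 active = inhibition above the mean inhibition across every tested compound plus 3 SD, cut at about 22% in these data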;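 also: 0% = DMSO only wells and the 100% control is not disclosed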
# SENP1 inh = inhibitors of human SENP1 SUMO protease catalytic domain | Q9P0U3 | recombinant SENP1 catalytic domain, CyPet-SUMO1-YPet FRET cleavage | inhibition, % at 10 µM | 360,000 tested, 0.21% active;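 active = inhibition at least 30% at 10 µM, raw YFP signal under a set limit, fluorescence ratio 0.5 to 1.5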;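 also: 0% = enzyme with DMSO and 100% = no enzyme wells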
# Target sequence (Q9P0U3 419-644 limits assumed): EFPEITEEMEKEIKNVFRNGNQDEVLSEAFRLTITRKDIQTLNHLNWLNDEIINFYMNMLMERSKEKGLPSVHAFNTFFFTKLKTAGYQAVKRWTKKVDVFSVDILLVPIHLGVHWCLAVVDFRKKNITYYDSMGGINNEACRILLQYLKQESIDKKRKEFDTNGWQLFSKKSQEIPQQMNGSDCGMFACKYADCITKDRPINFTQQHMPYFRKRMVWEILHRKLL
#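 Test system: human SENP1 catalytic domain; medium: Tris pH 8 buffer plus EDTA, NaCl, BME, BSA, NP40, catalase; incubation: 50 min reaction at room temperature; technique: FRET, CFP and YFP emission; controls: no-enzyme low control and enzyme-plus-DMSO high control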
# NadD inh = inhibitors of Staphylococcus aureus NadD. purified NadD enzyme, colorimetric absorbance read-out. inhibition, % at 20 µM. 360,000 tested, 0.78% active; in the data active = inhibition above about 26%
# Beta2AR agonist = human beta-2 adrenergic receptor agonism by FAP; P07550; Am2.2-beta2AR cells, FAP receptor internalization, flow cytometry; response, % (test concentration not listed); 340,000 tested, 0.43% active;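 active = response above a set limit, near 3 SD of response in nonfluorescent compounds, cut at about 42% in these data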
# GRK2 inh = inhibitors of human GRK2 displacing RNA aptamer; bead flow cytometry, FAM-aptamer displacement from GRK2; inhibition of aptamer binding, % at 10 µM; 330,000 tested, 0.59% active; AID 488847;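 active = inhibition of aptamer binding above 40%, roughly 3 SD of noise, on plates passing a quality check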;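 also: median bead fluorescence of bound FAM aptamer so fluorescent compounds give negative values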
# ABHD5-PLIN5 conf = ABHD5-PLIN5 interaction inhibition, confirmed; shares compounds with ABHD5-PLIN5 inh; biochemical ABHD5-PLIN5 interaction, luminescence; inhibition, % at 4 µM; 2,200 tested, 67% active; in the data active = inhibition above about 23%;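 also: 0% = DMSO vehicle wells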
# HNF4 counter = active in HNF4 split-luciferase counter-screen for ABHD5-PLIN5 inhibitors; HNF4 dimerization, luminescence, biochemical; shares compounds with ABHD5-PLIN5 inh; 2,200 tested, 77% active; AID 651674; inhibition, % at 4 µM;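 active = mean inhibition across replicate wells exceeding the computed hit threshold, cut at about 13% in these data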;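 also: light from luciferase halves that rejoin when HNF4 fusion proteins dimerize; 0% = DMSO only wells and the 100% control is not given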
# Target sequence (P41235 whole entry, looked up, the tested form may be a part): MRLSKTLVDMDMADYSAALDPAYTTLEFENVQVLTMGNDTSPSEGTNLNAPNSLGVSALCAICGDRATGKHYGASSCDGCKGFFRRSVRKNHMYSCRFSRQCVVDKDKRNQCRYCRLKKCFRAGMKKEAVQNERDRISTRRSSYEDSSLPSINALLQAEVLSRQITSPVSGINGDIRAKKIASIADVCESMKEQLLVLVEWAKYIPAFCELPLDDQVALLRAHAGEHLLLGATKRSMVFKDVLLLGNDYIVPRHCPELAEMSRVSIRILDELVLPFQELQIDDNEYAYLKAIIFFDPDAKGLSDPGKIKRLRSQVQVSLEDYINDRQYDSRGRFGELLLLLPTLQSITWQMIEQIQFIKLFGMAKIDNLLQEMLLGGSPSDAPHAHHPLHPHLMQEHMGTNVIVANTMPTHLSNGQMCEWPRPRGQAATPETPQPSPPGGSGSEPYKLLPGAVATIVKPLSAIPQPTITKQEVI
# An asterisk follows results filed as active; . = no result given.
SMILES,ABHD5-PLIN5 inh,SENP1 inh,NadD inh,Beta2AR agonist,GRK2 inh,ABHD5-PLIN5 conf,HNF4 counter
CC1C(=O)N(Cc2cn(Cc3ccco3)nn2)CCS(=O)(=O)N1Cc1ccc(-c2ccc(Cl)c(Cl)c2)cc1 (stereo not drawn),8.7,-4.9,16.4,.,.,.,.
CCN(CC)CCCNC(=O)CSc1c2c(nc3cc(Cl)ccc13)CCCC2,29.2*,2.6,-9.6,3.9,0.0,39.1*,27.6*
COc1cc2ccccc2cc1C(=O)O,0.5,3.8,1.0,-0.8,2.0,.,.
COc1ccc(CNC(=O)C2CC(O)CN2C(=O)Nc2ccccc2)cc1 (stereo not drawn),6.8,0.7,-2.9,12.7,.,.,.
O=C(NCC(c1ccc(F)cc1)N1CCOCC1)c1ccco1 (stereo not drawn),7.0,0.9,4.4,-7.2,1.0,.,.
Cn1c(=O)c2c(ncn2CC(=O)N/N=C/C=C/c2ccco2)n(C)c1=O,30.7*,1.0,-3.6,2.9,0.0,7.1,31.6*
Cn1cnc([N+](=O)[O-])c1S(=O)(=O)c1ccc(Cl)cc1,48.9*,1.7,-6.5,14.7,.,74.8*,98.2*
COc1ccccc1NC(=O)NC1(C(=O)N2CCOCC2)CCCCC1,-2.4,-1.6,-2.8,-0.6,0.0,.,.
C=CCn1c(SCC(=O)NCCCC(=O)OCC)nc2scc(-c3ccco3)c2c1=O,30.5*,-15.3,9.5,-0.7,4.0,6.9,13.2*
Cc1ccc(-n2c(SCC(=O)N(C)C3CCS(=O)(=O)C3)nc3ccccc3c2=O)c(C)c1 (stereo not drawn),10.0,2.2,2.3,-0.1,2.0,.,.
Cc1cccn2c(=O)nc(SCC(=O)Nc3cccc4ccccc34)nc12,104.2*,-1.2,0.2,3.4,1.0,1.2,-0.3
COc1ccc2oc(=O)c(C(=O)NCc3ccco3)cc2c1,34.4*,-83.8,2.1,4.9,1.0,6.3,9.1
COc1ccc([N+](=O)[O-])c(C=CC(=O)c2ccccn2)c1,52.9*,1.7,3.3,.,.,97.8*,101.3*
Cc1ccc(C(=O)Nc2ccncc2)c(C)c1,2.5,2.1,-2.9,2.8,1.0,.,.
O=C(/C=C/c1ccc(-c2ccccc2[N+](=O)[O-])o1)c1ccco1,29.8*,1.9,11.7,0.5,6.0,63.7*,48.4*
COC(=O)C1=NN(c2ccc(OC)cc2)C2C(=O)N(c3ccccc3OC)C(=O)C12 (stereo not drawn),0.2,15.5,-8.5,-3.9,0.0,.,.
CCN(CC)CCC(=O)N1C/C(=C/c2ccccc2)C(=O)/C(=C\c2ccccc2)C1,96.5*,0.3,-0.8,16.6,.,102.1*,102.7*
O=C(O)Cc1sc(-c2ccccc2)nc1-c1ccccc1,-8.5,0.9,0.2,3.0,0.0,.,.
C=C(NC(=O)C(=C)NC(=O)c1csc(C2=NC3c4csc(n4)C4NC(=O)c5csc(n5)C(C(C)(O)C(C)O)NC(=O)C5CSC(=N5)/C(=C/C)NC(=O)C(C(C)O)NC(=O)c5csc(n5)C3(CC2)NC(=O)C(C)NC(=O)C(=C)NC(=O)C(=C)NC(=O)C(C(C)C)NC2C=Cc3c(C(C)O)cc(nc3C2O)C(=O)OC4C)n1)C(N)=O (stereo not drawn),28.4*,-34.2,3.9,11.5,.,65.6*,10.4
O=C(/C=C/c1ccc([N+](=O)[O-])cc1)c1ccco1,33.4*,0.0,5.4,4.6,7.0,90.9*,90.8*
Cc1ccccc1NCC(=O)N/N=C/c1ccc([N+](=O)[O-])cc1,-0.8,-0.1,-2.5,-2.0,0.0,.,.
Cc1noc(/C=C/c2ccccn2)c1[N+](=O)[O-],42.2*,-1.1,-4.4,-1.1,1.0,77.3*,70.2*
O=C1COc2ccc3ccccc3c21,-4.1,2.6,-5.0,30.6,0.0,.,.
O/N=C/c1cccc[n+]1CCCCCC[n+]1ccccc1/C=N/O,-2.8,-0.9,-7.5,-5.2,1.0,.,.
Cc1cccc(N=C2NC(=O)/C(=C/C=C/c3ccco3)S2)c1,24.5*,-17.1,32.1*,2.8,2.0,47.9*,34.0*
SMILES,ABHD5-PLIN5 inh,SENP1 inh,NadD inh,Beta2AR agonist,GRK2 inh,ABHD5-PLIN5 conf,HNF4 counter
COC(=O)c1ccc2nc(-c3ccco3)c(Cc3cccc(F)c3)n2c1,56.8*,-17.6,21.7,.,.,48.2*,83.0*
COc1ccccc1/C=C/C(=O)c1ccc(NC(C)=O)cc1,11.3,0.1,-3.4,-7.6,5.0,.,.
O=C(O)/C(=C\c1ccc2ccccc2c1)c1cccc2ccccc12,6.5,-6.3,2.5,13.2,2.0,.,.
CCc1cc2c(=O)c(-c3nc4ccccc4n3C)c(COCC(=O)O)oc2cc1O,0.7,-100.7,0.0,-4.0,0.0,.,.
CCN(C(=O)COC(=O)CCCc1c[nH]c2ccccc12)c1c(N)n(Cc2ccccc2)c(=O)[nH]c1=O,0.6,1.1,1.4,-4.7,.,.,.
O=C1/C(=C/c2ccncc2)CCC/C1=C\c1ccncc1,99.4*,0.0,-3.1,46.8*,.,104.1*,109.2*
CC(C)(C)C(=O)c1c(N)[nH]c(C(=O)c2ccccc2)c1-c1ccc(Br)cc1,-5.6,4.2,0.4,.,.,.,.
CN(C)CCCN(C(=O)c1sc2ccccc2c1Cl)c1nc2ccc(F)cc2s1,25.0*,1.2,4.4,37.6,0.0,19.4,4.0
C=CCn1c(SCC(=O)N2CCOCC2)nc2scc(-c3ccco3)c2c1=O,32.9*,-16.3,27.1,-0.9,0.0,23.3*,48.5*
COc1ccc2[nH]c3c(c2c1)CCN1C(=O)C(CC(=O)NC/C=C(\C)CCC=C(C)C)C[C@H](C(=O)N2CCOCC2)[C@@]31CCC1CCCC1 (stereo partly drawn),3.8,-1.0,6.8,0.8,5.0,.,.
CCc1c(C)sc(NC(=O)c2cccs2)c1C#N,23.6*,-4.6,1.9,-5.2,1.0,-6.5,-9.9
NC(=O)CC(NC(=O)Cc1ccc(Br)cc1)c1ccc(N2CCc3ccccc3C2)c([N+](=O)[O-])c1 (stereo not drawn),-2.0,-2.0,-9.3,-8.1,3.0,.,.
Cc1ccc(C(=O)Nc2nc3ccccc3c(=O)s2)cc1,28.7*,1.3,2.9,-8.0,0.0,5.8,-9.9
C=CCNc1nc2c(c(=O)[nH]c(=O)n2C)n1CC(O)COc1ccc2ccccc2c1 (stereo not drawn),14.9,0.1,-6.2,9.6,.,.,.
COc1cc(/C=C2\COC/C(=C\c3cc(OC)c(OC)c(OC)c3)C2=O)cc(OC)c1OC,47.1*,2.5,-9.4,43.0*,.,101.4*,100.6*
O=S(=O)(Nc1ccc(Br)cc1)c1cccc2nonc12,1.5,0.8,-8.2,7.4,2.0,.,.
COc1cc(CN2CCC(C(=O)NC(c3ccc(F)cc3)c3ccc4ccccc4n3)CC2)cc(OC)c1 (stereo not drawn),7.4,-13.5,0.7,.,.,.,.
O=C(CSc1nnc(-c2cccnc2)n1Cc1ccco1)c1ccc2ccccc2c1,65.2*,-5.7,25.3,-9.8,0.0,53.1*,75.9*
CCn1c2ccccc2c2cc(N=C3SC(CC(=O)Nc4ccccc4OC)C(=O)N3C)ccc21 (stereo not drawn),4.0,4.5,28.5,-0.6,0.0,.,.
O=C(/C=C/c1ccc2c(c1)OCO2)c1cccnc1,27.9*,-4.4,-4.3,3.0,0.0,63.4*,53.8*

# Screening results as filed in PubChem.
